# Bioassay records: PubChem BioAssay, Sanford-Burnham Center for Chemical Genomics
# UBC13 polyUb = UBC13 polyubiquitin chain formation inhibitors, primary screen, biochemical, TR-FRET, uHTS; Ubiquitin-conjugating enzyme E2 N (Homo sapiens), P61088; inhibition, % at 20 µM; 330,000 compounds, 0.47% hits; in the data active means inhibition above about 45%, passing the limit was not always enough
# SENP8 block-1 = human SENP8 protease inhibitors, primary screen, biochemical, fluorescence, Nedd8 protein substrate, uHTS; Sentrin-specific protease 8 (Homo sapiens), Q96LD8; recombinant SENP8; inhibition, % at 20 µM; 360,000 compounds, 0.64% hits; AID 602440, 2012; in the data active means inhibition mostly above about 40%, no sharp cut-off; inactive means mostly below about 27%
# Apaf1 inhib = inhibitors of human Apaf-1 apoptosome, primary screen, biochemical, DEVD-Rh110 fluorescence, uHTS; reconstituted apoptosome caspase-3 activity; inhibition, % at 20 µM; Apoptotic protease-activating factor 1 (Homo sapiens), O14727; 330,000 compounds, 0.71% hits; active means inhibition of at least 40% at 20 µM
#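 System: Apoptosome proteins | Medium: Hepes pH 7.5 with detergent and BSA | Also added: Cytochrome c trigger plus (Z-DEVD)2-Rh110 caspase-3 substrate | Incubation: 30 min compound preincubation, 50 min activation, room temperature | Detection: Rhodamine 110 fluorescence at Ex 480/Em 540 nm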
# SENP7 block = SENP7 protease inhibitors, primary screen, biochemical, luminescence, uHTS | Sentrin-specific protease 7 (Homo sapiens), Q9BQF6 | recombinant SENP7, Z-RLRGG-aminoluciferin luminescence, 40 min | inhibition, % at 5 µM | 330,000 compounds, 1.5% hits | AID 434973, 2010;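 active means inhibition above about 50% at the single test dose, limit read from the data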
# SENP6 inh = SENP6 protease inhibitors, primary screen, biochemical, luminescence, uHTS. Sentrin-specific protease 6 (Homo sapiens), Q9GZR1. Recombinant SENP6 catalytic domain, aminoluciferin luminescence. inhibition, % at 10 µM. 330,000 compounds, 1.8% hits;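 active means inhibition above about 50% at the single tested dose, limit read from the data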
# SENP8 block-2 = SENP8 protease inhibitors, primary screen, biochemical, luminescence. AID 2540, 2010. purified SENP8, Z-RLRGG-aminoluciferin cleavage. 330,000 compounds, 1.2% hits. inhibition, % at 10 µM; in the data active means inhibition above about 50%
# SENP8 conf = SENP8 protease inhibitors, retest, confirmation, biochemical, luminescence, single concentration. shares compounds with SENP7 block. Recombinant SENP8, Z-RLRGG-aminoluciferin luminescence, 60 min. inhibition, % at 12.5 µM. 6,200 compounds, 40% hits;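 active means mean inhibition across replicates above about 50%, limit read from the data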
# SENP6 confirm = SENP6 protease inhibitors, confirmation, biochemical, luminescence, single concentration; shares compounds with SENP7 block; recombinant SENP6, Z-RLRGG-aminoluciferin luminescence; inhibition, % at 12.5 µM; 6,200 compounds, 58% hits
# SENP7 conf = SENP7 protease inhibitors, retest, confirmation, biochemical, luminescence, single concentration. inhibition, % at 12.5 µM. recombinant SENP7, Z-RLRGG-aminoluciferin luminescence, 40 min. 6,200 compounds, 69% hits. shares compounds with SENP7 block
# Casp3 SENP sel = caspase-3 protease inhibitors, confirmation, selectivity assay for SENP inhibitor project, biochemical, single concentration. shares compounds with SENP7 block. purified caspase-3, Z-DEVD-aminoluciferin luminescence, 60 min. inhibition, % at 12.5 µM. 6,200 compounds, 60% hits;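 active means mean inhibition above about 50%, limit read from the data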
# Luc interf = luminescence interference (SENP counter-screen); inhibition, % at 12.5 µM; shares compounds with SENP7 block; 6,200 compounds, 39% hits; AID 488919; Pre-incubated SENP8/Z-RLRGG-aminoluciferin, luciferase luminescence interference;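 active means mean inhibition above about 50% when retested at one dose, limit read from the data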
# Numbers stand for hits; . = inactive; / = no result given. Shown are actives, neighbours in structure and some others; about 3% of the full set was active somewhere.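 How the source made its calls, unless noted: active means mean inhibition above about 50% in the one-dose retest (limit read from the data); inactive means the rest.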
SMILES,UBC13 polyUb,SENP8 block-1,Apaf1 inhib,SENP7 block,SENP6 inh,SENP8 block-2,SENP8 conf,SENP6 confirm,SENP7 conf,Casp3 SENP sel,Luc interf
COc1ccc(CN2C=C3C(=O)C(C)(OC(=O)C4CCCC4)C(=O)C=C3C=C2c2ccsc2)cc1 (stereo not given),.,.,.,.,.,.,/,/,/,/,/
CC(O)(c1cccnc1)c1nc(-c2ccc(S(C)(=O)=O)cc2)cs1 (stereo not given),/,.,/,/,/,/,/,/,/,/,/
COc1cccc(-c2ccc3c(c2)O[C@H](CN(C)C(=O)c2ccccc2F)[C@H](C)CN([C@H](C)CO)S3(=O)=O)c1,/,.,/,/,/,/,/,/,/,/,/
FC(F)(F)c1ccccc1Cc1c(-c2ccco2)nc2ccc(Br)cn12,/,.,/,/,/,/,/,/,/,/,/
Cc1ccc(Sc2ncccc2N)cc1,.,.,.,.,67.4,.,.,.,.,.,.
O=c1c(-c2ccccc2)c[nH]n1-c1cccc([N+](=O)[O-])c1,.,.,.,68.3,78.5,75.5,73.3,72.5,94.1,90.4,73.9
O=C(O)c1cccc(N/N=C/c2cccc3ccccc23)c1,.,.,.,54.7,96.8,95.0,99.7,100.3,103.3,93.7,99.2
Brc1cccc(-c2nc(-c3ccncc3)no2)c1,.,.,.,72,70,.,.,54,64,59,.
CN(C)c1ccc(N=Nc2ccc3ncccc3c2)cc1,/,.,/,/,/,/,/,/,/,/,/
c1ccc(Oc2cc(-n3cccn3)ncn2)cc1,.,.,.,.,54,.,.,.,75,68,.
N#Cc1ccc(C(=O)N2CCCCC2c2cc(C(=O)Nc3ccc4c(c3)OCO4)no2)cc1 (stereo not given),/,.,/,/,/,/,/,/,/,/,/
COCCNC(=O)C1CCCN(C(=O)c2ccc(C(F)(F)F)nc2C)CC1 (stereo not given),/,.,/,/,/,/,/,/,/,/,/
COc1cccc(-c2cnc(C(O)c3ccc(-c4ccccc4)cc3)[nH]2)c1 (stereo not given),/,.,/,/,/,/,/,/,/,/,/
COC(=O)c1sccc1-c1ccc(C(=O)Nc2cccnc2)o1,.,.,.,52,.,.,.,.,76,59,.
Cc1cccc(NCc2nc3ccccc3n2Cc2ccccc2)c1,.,.,.,.,58,.,.,.,58,.,.
CCOC(=O)N(C)c1c(CC)nc2c(OCc3ccccc3OC)cccn12,/,.,/,/,/,/,/,/,/,/,/
CC(=O)NC(C)(c1ccccc1)c1nc(-c2cnc3ccccc3c2)cs1 (stereo not given),/,.,/,/,/,/,/,/,/,/,/
COc1ccccc1NC(=S)NNC(=O)c1ccc(Cl)cc1Cl,.,.,.,54,72,.,.,.,.,.,.
C[C@@H](CO)NC(=O)c1ccc2c3n(nc2c1)-c1ccccc1CO3,.,.,.,.,57,.,65,66,92,91,70
O=c1cc(Cl)[nH]c(=O)n1CCNc1ncc(C(F)(F)F)cc1Cl,.,.,.,.,58,.,52,.,77,73,.
O=[N+]([O-])c1ccc(N=Nc2ccc(O)cc2O)cc1,.,.,.,98,97,96,100,101,104,99,99
CCC(CC)C(=O)N(C)c1c(C)nc2c(OCC(=O)C(C)(C)C)cccn12,/,.,/,/,/,/,/,/,/,/,/
Cc1ccccc1C(=O)Oc1ccc2ccc(O)cc2c1,.,.,.,58.5,72.9,59.1,.,76.0,84.5,.,.
CC(=O)Cn1cnc2sc(-c3ccccc3)cc2c1=O,.,.,.,.,.,.,/,/,/,/,/
Cc1cccc(-c2cnn(-c3ccccc3)c2N)c1,.,.,.,66,50,.,.,.,81,64,64
SMILES,UBC13 polyUb,SENP8 block-1,Apaf1 inhib,SENP7 block,SENP6 inh,SENP8 block-2,SENP8 conf,SENP6 confirm,SENP7 conf,Casp3 SENP sel,Luc interf
CC1=C(C(=O)N(C)C)CC(CC(=O)NCc2cccs2)C(=O)N1Cc1ccc(C(C)(C)C)cc1 (stereo not given),/,.,/,/,/,/,/,/,/,/,/
O=c1c2c([nH]c3ccccc13)CCCCCC2,.,.,.,.,.,.,/,/,/,/,/
CCc1nc2ccc(C(=O)Nc3cccc(OCC(=O)N(C)C)c3)cn2c1N(CCC(C)C)CCN(C)C,/,.,/,/,/,/,/,/,/,/,/
CC1(C(=O)NS(=O)(=O)c2ccc3c(c2)CCO3)CCN1C(=O)C1(c2ccc(Cl)cc2)CCC1 (stereo not given),/,.,/,/,/,/,/,/,/,/,/
O=C(Cc1ccc(Cl)cc1)c1ccc(O)cc1,.,.,.,.,51,.,55,.,79,.,63
Cc1ccn2cc(-c3ccc(NC(=O)c4ccco4)cc3)nc2c1,.,.,.,63.8,75.5,.,54.8,52.9,86.2,74.5,.
Cc1ccc(NC(=O)Nc2cccc(F)c2)nc1,.,.,.,53,52,.,.,.,.,.,.
Cc1ccc(N=Cc2cc3c(cc2[N+](=O)[O-])OCO3)cc1[N+](=O)[O-],.,.,.,.,.,.,/,/,/,/,/
O=C(O)CCCCCCCCCCP(=O)(c1ccccc1)c1ccccc1,.,.,.,.,.,.,/,/,/,/,/
Cc1ccc(-c2nc(-c3ccccc3)no2)c(Cl)c1,.,.,.,100,98,97,96,99,102,97,83
Clc1nc(-c2ccccn2)nc2scc(-c3ccccc3)c12,.,.,.,.,87.1,68.4,.,52.0,.,.,.
CCCc1nc2ccc(C)cn2c1Cc1ccc(OC)cc1C,/,.,/,/,/,/,/,/,/,/,/
